The full list was thinned out, with hits kept by preference.
PGC1a acetyl up: compounds raising PGC1a acetylation signal, primary screen, PGC1a modulator project, cell-based, U2OS, AlphaScreen, signal-increasing mode; activation, % at 15.6 µM; overnight; hit rate 0.21% among 350,000;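 active = every replicate reaching activation of at least 50%, whatever the mean replicate activation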;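 also: hits raise the AlphaScreen acetylation signal above neutral controls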
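System: flag-PGC1a/GCN5 U2OS cells / Input: 7000 cells/well / Compound: single test concentration per compound / Incubation: overnight compound treatment, 37 °C / Technique: AlphaScreen on lysates with anti-acetyl-lysine antibody, acceptor and donor beads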
Of the large screens only hits and unclear results are named; the others gave an inactive call.

O=C(Nc1ccc(F)cc1)c1sc2cc(C(F)(F)F)cnc2c1-c1cccs1	none
O=C(CS(=O)CC(=O)Nc1cccc2c1CCCC2)Nc1ccc(F)cc1 (centres undefined)	PGC1a acetyl up 65.9
COc1ccc(C(=O)OCC(=O)NCc2ccc3c(c2)OCO3)cc1[N+](=O)[O-]	none
CCCCN=C1NC(=O)C(CC(=O)Nc2ccc(Cl)cc2)S1 (centres undefined)	PGC1a acetyl up 171
CCS(=O)(=O)Nc1ccc2c(c1)C(=O)N(C)C[C@@H](OC)[C@H](C)CN(Cc1ccccn1)[C@@H](C)CO2	none
Cn1nnnc1SCC(=O)NCc1cccc(C(=O)O)c1	none
Cc1ccc(Cn2ccc(NC(=O)c3nn(C)cc3[N+](=O)[O-])n2)cc1	PGC1a acetyl up 144.8
O=C(N/N=C/c1ccc(OC2CSC2)cc1)c1ccc(CN2CCOCC2)cc1	none
COc1cccc(N(C(=O)CCl)C(C(=O)NCCc2ccccc2)c2cccs2)c1 (centres undefined)	none
COCCCNC1CS(=O)(=O)CC1O (centres undefined)	none
CC(C)c1ccc(NC(=O)CCNS(=O)(=O)c2cccc3nonc23)cc1	PGC1a acetyl up 53.0
O=C(Nc1ccc2c(c1)C(=O)N(c1ccccc1)C2=O)c1cccs1	none
C=CCn1c(SCc2c(C)noc2C)nc2ccccc2c1=O	PGC1a acetyl up 74.0
O=C(NC(=S)N1CCN(Cc2ccccc2)CC1)c1cccnc1	none
Cc1cnc(NC(=O)c2nn(C)cc2[N+](=O)[O-])s1	PGC1a acetyl up 130.8
O=C(CC1SC(=NCc2ccccc2)NC1=O)Nc1ccccc1 (centres undefined)	PGC1a acetyl up 99
Cc1cc(=O)[nH]c(NN)n1	none
Cc1ccc(NC(=O)Cn2ncc(Cl)c(Cl)c2=O)cc1S(=O)(=O)N1CCCCC1	PGC1a acetyl up 90
Cc1ccc(NC2=C(Cl)C(=O)c3ccccc3C2=O)cc1	none
COc1ccc(CCN2C(=O)c3[nH]nc(-c4ccccc4O)c3C2c2ccccc2)cc1OC (centres undefined)	PGC1a acetyl up 53
COc1ccc(C(=O)NC(=S)N(C)Cc2ccccc2)cc1Br	none
Cc1cc(NS(=O)(=O)c2ccc(NC(=O)CCCOc3ccccc3)cc2)no1	PGC1a acetyl up 52
O=C(N/N=C/C=C\c1ccccc1[N+](=O)[O-])c1cccnc1	none
O=C(CN1C(=O)C2CC=CCC2C1=O)Nc1nccs1 (centres undefined)	none
C[C@@H]1CN([C@H](C)CO)C(=O)c2cc(-c3ccccc3)cnc2O[C@@H]1CN(C)C(=O)Cc1ccccc1	none
O=C(Cn1c2ccccc2c(=O)c2ccccc21)N/N=C/c1cc([N+](=O)[O-])ccc1N1CCCCCC1	PGC1a acetyl up 53
COc1ccccc1C(=O)Oc1cc(N)n(S(=O)(=O)c2ccc(C)cc2)n1	none
COCCOc1ccc(C(F)(F)F)cc1NC(=O)CN1C(=O)NC2(CCCc3ccccc32)C1=O (centres undefined)	none
O=C(c1cc(C2CC2)on1)N1CCCC(N2CCN(c3cccc(C(F)(F)F)c3)CC2)C1 (centres undefined)	none
CCC(=O)NCc1c(C)c(C)n(Cc2ccccc2)c1-n1cccc1	none
O=C(NCc1cccnc1)/C(=C/c1ccc(-c2ccc(Cl)cc2)o1)S(=O)(=O)c1ccccc1	PGC1a acetyl up 359.7
Fc1ccc(/C=N/N2CCCCC2)c(F)c1	none
CCOc1ccc2nc(NCCCNC(=O)c3cc(OC)c(OC)c(OC)c3)c(C#N)cc2c1	none
Cc1nnc2sc(-c3ccc(NC(=O)c4ccc(-c5ccc(Cl)cc5Cl)o4)cc3)nn12	PGC1a acetyl up 98.2
CCSc1ccc(NC(=O)c2cccnc2)cc1	PGC1a acetyl up 226
Nc1c(C(=O)c2ccccc2)sc2nsc(SCCN3CCCC3)c12	PGC1a acetyl up 126
Cc1cc(C)n2c(SCC(=O)NCc3ccco3)nnc2n1	PGC1a acetyl up 63
O=C(CCCc1cccs1)NCCc1c[nH]c2ccccc12	none
C[C@@]12C(=O)OC(=O)[C@]1(C)C1CCC2O1	none
CCOC(=O)C1(N(CC)CC)Sc2cc(C)ccc2NC1=O (centres undefined)	PGC1a acetyl up 84
COc1cc(NC(=S)NN2CCOCC2)cc(OC)c1	none
CCOC(=O)c1c(C)n(C)c2cc(Br)c(O)c(O)c12	none
C=CCNC(=O)CC1Nc2c3ccccc3nc(=S)n2C1=O (centres undefined)	none
CN1C(=O)c2ccccc2C(C(=O)O)C1c1cccc([N+](=O)[O-])c1 (centres undefined)	none
CCN(CC)CCNC(=O)c1ccc2c(c1NCCO)C(=O)c1ccccc1C2=O	none
CCCCN(c1ccccc1)c1ncnc(N)c1[N+](=O)[O-]	none
Cc1cc(N2CCN(C)CC2)ccc1NC(=O)c1c2c(nc3ccccc13)CCN(Cc1ccccc1)C2	none
C[C@@H]1CN([C@H](C)CO)C(=O)CCCn2nncc2CO[C@@H]1CN(C)S(=O)(=O)c1cn(C)cn1	none
O=C(NCc1cccnc1)C1CC(=O)N(C2CCCCC2)C1 (centres undefined)	none
Cc1ccc(Sc2ncnc3onc(C)c23)c(C)c1	none
C[C@@H]1CN([C@H](C)CO)C(=O)c2cc(-c3ccccc3)cnc2O[C@H]1CN(C)C(=O)Cc1ccccn1	none
COc1cccc(-c2ccc(C3[C@@H]4CN(Cc5cccc(F)c5)C[C@H]3N4)cc2)c1 (some centres undefined)	none
Cc1ccc(Nc2nc(-c3c(C)nc4ncccn34)cs2)cc1	PGC1a acetyl up 80
C[C@@H]1CN([C@@H](C)CO)C(=O)c2cc(C#CCN(C)C)cnc2O[C@@H]1CN(C)S(=O)(=O)c1cn(C)cn1	none
O=C(Cn1ncc(Cl)c(Cl)c1=O)NCC1CCCCC1	PGC1a acetyl up 151
CCC(C)(CC(=O)O)CC(=O)Nc1cc(C(F)(F)F)cc(C(F)(F)F)c1 (centres undefined)	none
O=C1/C(=C\c2ccc(Cl)c(Cl)c2)CN(C(=O)CCN2CCOCC2)C/C1=C/c1ccc(Cl)c(Cl)c1	none
CCOC(=O)c1c2c(n(C)c1C)C(=O)C(=O)c1ccc(Br)cc1-2	PGC1a acetyl up 83.3
COc1ccc(N=C2SCC(c3ccc(C)cc3)=NN2CCO)cc1	none
CC1C(=O)CCCCCCCCCC2C1(N1CCOCC1)CS2(=O)=O (centres undefined)	PGC1a acetyl up 61
O=C(NN=C1c2ccccc2-c2ccccc21)c1ccccc1Br	none
CCN(CC)C(=O)CSc1nnc(-c2cccnc2)n1Cc1ccccc1	none
COc1cc2[nH]c(=O)n(CCCC(=O)NCCc3ccccc3)c(=O)c2cc1OC	PGC1a acetyl up 84.3
CCCCC(=O)Nc1ccc(NC(=O)c2cccs2)cn1	none
O=C(N/N=C/c1ccccc1C(=O)O)c1cccc(S(=O)(=O)Nc2cc(Cl)ccc2Cl)c1	none
CSc1n[nH]c(NC(=O)c2c(-c3c(Cl)cccc3Cl)noc2C)n1	none
O=C(O)c1cc(-c2ccc3c(c2)OCO3)nc2ccccc12	PGC1a acetyl up 93
NC(=O)c1ccc(NC(=O)C#Cc2ccccc2)cc1	PGC1a acetyl up 203
CCOC(=O)N1CCN(C(=O)C(NS(=O)(=O)c2cccc3nsnc23)c2ccccc2)CC1 (centres undefined)	PGC1a acetyl up 59
CCOC(=O)c1nc(S(C)(=O)=O)ncc1Cl	PGC1a acetyl up 131.7
Nc1[nH]ncc1N=Nc1ccc(Cl)cc1	PGC1a acetyl up 65
CC(c1n[nH]c(=S)n1Cc1ccccc1)N(C)C (centres undefined)	none
COc1ccc(C2c3c(oc4ccccc4c3=O)C(=O)N2CCN2CCOCC2)cc1OC (centres undefined)	none
